IMP-1 inh: IMP-1 metallo-beta-lactamase inhibitors, primary screen, biochemical, epi-absorbance readout, Pseudomonas aeruginosa enzyme; AID 1556, 2009; actives 0.45% (n = 290,000); inhibition, % at 5.6 µM; metallo-beta-lactamase IMP-1 (Pseudomonas aeruginosa); purified IMP-1, nitrocefin hydrolysis, epi-absorbance fluorescence;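 active = inhibition above the mean plus 3 SD of all compounds in the same screening run, cut at about 4.5% in these data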;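 also: 0% = IMP-1 with DMSO and 100% = DMSO wells lacking enzyme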
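Assay system: purified recombinant IMP-1 beta-lactamase. Input: IMP-1 0.2 nM before substrate addition. Buffer or medium: Zinc- and detergent-supplemented HEPES buffer, pH 7.1. Schedule: 25 °C, 15 min preincubation, 25 min reaction. Signal: Epi-absorbance fluorescence, 480 nm excitation, 530 nm emission. Evaluation: percent inhibition from optical density relative to buffer-blank wells.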
VIM-2 inhibitor: VIM-2 metallo-beta-lactamase inhibitors, primary screen, biochemical, epi-absorbance readout, Pseudomonas aeruginosa enzyme; purified VIM-2, nitrocefin hydrolysis, epi-absorbance fluorescence; inhibition, % at 5.6 µM; actives 0.89% (n = 290,000); AID 1527, 2009;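 active = inhibition above the mean of all tested compounds plus 3 SD, cutoff set per screening run, cut at about 7.5% in these data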;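 also: red hydrolysis product quenches plate fluorescence so inhibitors raise well fluorescence; 0% = enzyme with DMSO and 100% = DMSO without enzyme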
Runt-SMMHC FRET: inhibitors of RUNX1 Runt–CBFb-SMMHC binding, primary screen, biochemical, FRET, Cerulean-Runt, Venus-CBFb-SMMHC, uHTS | inhibition, % at 20 µM | actives 0.74% (n = 220,000) | AID 1434, 2008 | Runt-related transcription factor 1 (Homo sapiens) + Core-binding factor subunit beta … | Cerulean-Runt/Venus-CBFb-SMMHC FRET ratio 530/480, 1 h;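 active = mean inhibition across duplicate retests at 20 µM reaching about 50%, limit read from the data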;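 also: 0% = DMSO wells and 100% = wells with excess untagged CBFb-SMMHC; inhibitors lower the FRET ratio by blocking Runt binding to CBFb-SMMHC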
Target sequence (Q01196 whole entry, looked up): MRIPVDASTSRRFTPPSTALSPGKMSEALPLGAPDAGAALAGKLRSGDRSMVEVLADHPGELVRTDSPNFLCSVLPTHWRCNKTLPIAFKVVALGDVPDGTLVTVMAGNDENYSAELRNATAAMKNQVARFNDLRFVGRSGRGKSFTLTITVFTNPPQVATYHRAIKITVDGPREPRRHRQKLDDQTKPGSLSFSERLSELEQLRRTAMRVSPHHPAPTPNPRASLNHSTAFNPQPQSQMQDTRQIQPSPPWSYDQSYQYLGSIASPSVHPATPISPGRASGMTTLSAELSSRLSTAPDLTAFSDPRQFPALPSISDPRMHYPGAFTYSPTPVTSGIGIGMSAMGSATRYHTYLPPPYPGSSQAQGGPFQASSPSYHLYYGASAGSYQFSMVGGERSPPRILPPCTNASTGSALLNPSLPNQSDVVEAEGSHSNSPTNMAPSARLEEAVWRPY
Target sequence (Q13951 whole entry, looked up): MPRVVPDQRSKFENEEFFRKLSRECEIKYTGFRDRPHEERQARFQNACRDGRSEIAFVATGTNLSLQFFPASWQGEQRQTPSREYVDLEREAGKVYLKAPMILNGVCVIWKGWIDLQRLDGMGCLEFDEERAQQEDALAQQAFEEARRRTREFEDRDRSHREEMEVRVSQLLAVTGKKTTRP
Runt-CBFb FRET: inhibitors of RUNX1 Runt–CBFb binding, primary screen, biochemical, FRET, Cerulean-Runt, Venus-CBFb, uHTS | Runt-related transcription factor 1 (Homo sapiens) + Core-binding factor subunit beta … | Cerulean-Runt/Venus-CBFb FRET ratio 530/480, 1 h | inhibition, % at 20 µM | actives 0.46% (n = 220,000) | AID 1496, 2009;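 active = inhibition over about 50% at 20 µM in the single-dose screen, limit read from the data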;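 also: 0% = DMSO wells and 100% = excess unlabeled CBFb competitor control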
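Doses: 20 µM compound in 1% DMSO | Material: Cerulean-labeled Runt domain protein | Amount: Each fluorescent fusion protein 100 nM | Schedule: Two 1 h room-temperature incubations shielded from light | Measured by: FRET fluorescence | Evaluation: Loss of energy transfer signal | Controls: Unlabeled CBFb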
RanGTP-Impb inh: inhibitors of RanGTP-importin-beta interaction, primary screen, biochemical, FRET, CFP-Ran, YFP-importin-beta, homogeneous | Ran GTPase (GTP-bound) - importin-beta complex | cell-free CFP-Ran/YFP-importin-beta FRET ratio | inhibition, % (concentration not given with the values) | actives 1.1% (n = 300,000) | AID 2216, 2009;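 active = more than half of the replicate wells show a fall in the fluorescence ratio signal beyond about 16%, limit read from the data, passing the limit was not always enough; inconclusive = exactly half of the replicate wells pass the set limit; inactive = fewer than half of replicates pass the limit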;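 also: 0% = DMSO wells and 100% = Ran loaded with GDP instead of GTP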
RUNX1 CBFb TR: inhibitors of RUNX1 Runt–CBFb binding, biochemical, TR-FRET; shares compounds with Runt-CBFb FRET; TR-FRET RUNX1 Runt domain-CBFb binding; inhibition, % at 20 µM; actives 20% (n = 480); in the data active = inhibition above about 40%
An asterisk follows results filed as active; i = inactive; ? = inconclusive; . = no result given. A selection: hits, their analogues and other compounds. The true share with any hit is near 2.6%.

SMILES | IMP-1 inh | VIM-2 inhibitor | Runt-SMMHC FRET | Runt-CBFb FRET | RanGTP-Impb inh | RUNX1 CBFb TR
c1ccc2[nH]c(NCCCN3CCOCC3)nc2c1 | -4.0 | -1.4 | -2.6 | -0.5 | -0.2 | .
c1ccc(Nc2c3c(nc4ccccc24)CCC3)cc1 | -2.5 | -0.8 | 0.2 | -1.0 | 0.0 | .
O=C(CSc1nncn1-c1ccccc1)c1c[nH]c2ccccc12 | -2.4 | -2.0 | 1.7 | 2.4 | 4.5 | .
COc1ccc(/C=C(\C#N)C(=O)Nc2cccc3ncccc23)cc1OC | -2.7 | -2.2 | 60.1* | 69.2* | 50.4* | 63.7*
O=C(O)c1ccccc1SC1CC(=O)N(c2cccc3ccccc23)C1=O (stereo not given) | -1.8 | -1.7 | 20.0 | 52.8* | . | 47.2*
Cc1[nH]c2ccccc2c1N=Nc1ccccc1C(=O)O | -2.4 | -4.1 | -20.3 | 52.3* | 4.9 | 16.9
Cc1nc2ccccc2c2oc(C(=O)NCCCN3CCCC3=O)cc12 | -1.2 | 1.8 | 2.6 | 0.7 | 0.9 | .
COCCCNC1=C(Cl)C(=O)c2ccccc2C1=O | -1.8 | 4.9 | 1.9 | 1.2 | 0.8 | .
CC(Sc1ncnc2sc(-c3ccccc3)cc12)C(=O)NCC1CCCO1 (stereo not given) | . | . | . | . | 4.8 | .
NC(=S)N/N=C/c1ccc(-c2cc(Cl)cc(Cl)c2)o1 | -5.7 | -5.1 | 11.6 | 51.5* | 0.8 | 16.7
COc1ccc(CN(C)CC(=O)N2CCc3ccccc3C2)cc1 | -3.8 | -2.6 | . | . | -0.9 | .
N#CC1=C(N)Oc2cc(N)ccc2C1c1ccc(F)cc1 (stereo not given) | -3.1 | -3.1 | 86.0* | 72.6* | 76.1* | -11.4
O=C(NCc1ccco1)c1cccnc1-c1nc2ccccc2s1 | -1.9 | -0.2 | 31.3 | 50.3* | 4.0 | 40.2*
CCc1ccc(N2C(=O)C(Cl)=C(N3CCOCC3)C2=O)cc1 | -3.1 | -3.0 | 70.5 | 68.5* | -2.2 | 11.6
CCOC(=O)N/N=C/c1c(F)c(F)c(F)c(F)c1F | 0.3 | 0.2 | 1.4 | 50.4* | . | -14.5
O=c1c2ccccc2sc2ccc(Cl)cc12 | -3.8 | -2.8 | 127.6* | 69.3* | 20.5* | i
COc1ccc(OC)c2c1C(=O)C(Cl)=C(Cl)C2=O | -1.6 | 8.3* | 66.2* | 67.9* | 1.3 | 19.4
Cc1nn(C)cc1C(C)NC(=O)c1cc(COc2ccc(F)c(F)c2)on1 (stereo not given) | -4.8 | -1.0 | . | . | 0.0 | .
COCc1[nH]nc2c1C1(CCC3(CC1)OCCO3)C(C#N)=C(N)O2 | -2.4 | -0.9 | 1.9 | -1.2 | -1.5 | .
O=C(CSc1nc2ccccc2s1)Nc1cc(C(=O)O)cc(C(=O)O)c1 | -4.3 | 0.8 | 52.4 | 55.2* | -0.7 | 33.2
O=C(NCCCN1CCOCC1)c1sc2cc([N+](=O)[O-])ccc2c1Cl | -0.6 | 0.6 | 38.7 | 50.5* | 2.7 | -2.3
COCCOC(=O)C1=C(C)NC2=C(C(=O)CC(C)(C)C2)C1c1cccnc1 (stereo not given) | -1.8 | -3.3 | 108.7* | 50.4* | 10.8 | 19.1
Cc1cccc2cc(C(c3nnnn3Cc3ccccc3)N3CCN(c4ccccc4)CC3)c(=O)[nH]c12 (stereo not given) | -1.4 | -1.9 | -0.7 | 51.2* | 6.0 | i
C=CCn1c(N)c(C(=O)OC(C)(C)C)c2nc3ccccc3nc21 | -2.1 | -2.2 | 95.2* | 69.8* | 29.4* | -5.1
N#CC1=C(S)N(c2ccccc2)C(c2ccc(-c3cc(Cl)ccc3Cl)o2)NC1=O (stereo not given) | -0.1 | -2.5 | -3.1 | 0.7 | ? | .
SMILES | IMP-1 inh | VIM-2 inhibitor | Runt-SMMHC FRET | Runt-CBFb FRET | RanGTP-Impb inh | RUNX1 CBFb TR
COc1ccc(-n2c(N)c(C(=O)NCc3ccco3)c3nc4ccccc4nc32)cc1 | -3.2 | -0.7 | 120.0* | 50.7* | 37.4* | 21.3
COc1cc(N2C(=O)C=CC2=O)c(OC)cc1Cl | -1.6 | -1.6 | 69.9* | 63.6* | ? | 11.3
Cc1nn(-c2ccccc2)cc1C(c1c(N)[nH]c(=S)[nH]c1=O)c1c(N)[nH]c(=S)[nH]c1=O | -1.6 | -2.6 | 41.4 | 55.8* | -0.8 | 57.5*
CNS(=O)(=O)c1ccc2nc(NC(=O)c3ccc(N4C(=O)CCC4=O)cc3)sc2c1 | -0.7 | 0.6 | 59.8 | 55.1* | 1.2 | 11.9
COc1cc(-c2nc3ccccc3s2)ccc1O | -6.6 | 0.2 | 154.3* | 78.7* | 0.3 | 34.1
CCOc1ccc2nc(NC(=O)C34CC5CC(CC(NC(C)=O)(C5)C3)C4)sc2c1 | -2.7 | -2.6 | . | . | 6.8 | .
O=C(CSc1nnnn1-c1ccc(C(=O)O)cc1)NC1CC1 | -3.6 | -1.0 | . | . | 3.3 | .
CCN(Cc1ccncc1)C(=O)c1cc(COc2c(F)cccc2F)on1 | -0.3 | -6.2 | . | . | 5.2 | .
Cc1cccc(OCC(=O)Nc2nnc(S(=O)(=O)N3CCCCCC3)s2)c1 | -1.4 | -0.7 | . | . | -2.5 | .
S=c1[nH]c(-c2ccc(Cl)cc2)cs1 | -2.3 | -4.3 | 34.8 | 50.4* | 3.5 | 8.6
Cc1cc(NC(=O)C2C3C(=O)N(CC4CCCO4)C(C(=O)NC(C)(C)C)C34C=CC2(C)O4)no1 (stereo not given) | -2.0 | -3.1 | 2.1 | 1.5 | 1.8 | .
CC(C)C(=O)NC(Nc1cccc2cccnc12)C(Cl)(Cl)Cl (stereo not given) | -2.9 | -0.6 | 2.9 | 78.8* | 0.7 | 48.0*
CN(C)C(CNc1ccc(C(F)(F)F)cc1[N+](=O)[O-])c1ccccc1 (stereo not given) | 2.6 | 0.2 | . | . | -0.1 | .
CCSc1nc2c(cnn2-c2ccccc2)c(=O)n1N | -2.3 | -4.8 | 0.7 | -0.1 | 0.2 | .
O=C(COc1cc2oc(=O)c3c(c2cc1Cl)CCC3)Nc1ccccn1 | -0.8 | 6.4 | . | . | 1.0 | .
COc1ccc([C@@H]2[C@@H]3C(=O)N(C(C)(C)C)C(=O)[C@@H]3[C@]3(C)C(=O)N(c4cccc(Br)c4)C(=O)N23)cc1 | -0.9 | -1.2 | . | . | 5.0 | .
Cc1ccccc1-n1c(=O)n(Cc2ccco2)c(=O)c2[nH]cnc21 | -1.4 | -0.9 | . | . | -0.1 | .
CCOC(=O)c1c(/N=C/N(C)C)sc(/C=N/Nc2ccccc2)c1-c1ccccc1 | 0.6 | 1.8 | 131.0* | 70.8* | -14.5 | -12.5
O=C(CSC(=S)N1CCCC1)Nc1ncc(Cl)cc1Cl | . | . | . | . | 0.9 | .
CN(C)CCCNS(=O)(=O)c1ccc(N2CCC(c3ccc(Cl)cc3)=N2)cc1 | -0.9 | 1.2 | 93.3* | 57.3* | 26.6* | -25.4
CCC1(C)Cc2c(sc3[nH]c(=O)[nH]c(=O)c23)CS1 (stereo not given) | -4.5 | 0.2 | . | 56.7* | 5.9 | 17.7

Source: PubChem BioAssay (several laboratories)
